# Experimental data reported in ChEMBL document CHEMBL4765233, “From Lead to Drug Candidate: Optimization of 3-(Phenylethynyl)-1H-pyrazolo[3,4-d]pyrimidin-4-amine Derivatives as Agents for the Treatment of Triple Negative Breast Cancer” (J Med Chem, 2016).
# Activity calls are given as the source filed them. The rule behind the calls is not given here.
# How the values were obtained:
# MDA-MB-231 [1] = test: Induction of apoptosis in human MDA-MB-231 cells assessed as live cells at 0.1 uM incubated for 24 hrs by annexin V-FITC and propidium iodide staining based flow cytometry analysis (reference value: 96.95 %); format: functional
# MDA-MB-231 [2] = test: Inhibition of Fra1 expression in human MDA-MB-231 cells at 0.03 to 0.3 uM incubated for 20 hrs by Western blot analysis; format: functional, cell-based; settings: dose 0.03-0.3 µM
# Outline: (§1)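 MDA-MB-231 cells treated with a series of concentrations for 20 h at 37 °C. Cells washed with ice-cold saline and lysed in RIPA buffer with protease cocktail. Lysates cleared at 12000 rpm for 10 min at 4 °C and protein quantified by Bradford. Equal protein separated by SDS-PAGE, transferred to PVDF and probed with antibodies.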
# MDA-MB-231 [3] = test: Induction of apoptosis in human MDA-MB-231 cells assessed as necrotic cells at 0.1 uM incubated for 24 hrs by annexin V-FITC and propidium iodide staining based flow cytometry analysis (reference value: 0.2 %); format: functional
# MDA-MB-231 [4] = test: Increase in cleaved caspase-3 level in human MDA-MB-231 cells at 0.03 to 0.3 uM incubated for 20 hrs by Western blot analysis; format: functional, cell-based; settings: dose 0.03-0.3 µM
# Outline: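 MDA-MB-231 cells given a concentration series for 20 h at 37 °C. Cells lysed in RIPA with protease cocktail, cleared at 12000 rpm, 4 °C. Protein quantified by Bradford, equal amounts run on SDS-PAGE, transferred to PVDF and immunoblotted.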
# MDA-MB-231 [5] = test: Antimigratory activity against human MDA-MB-231 cells assessed as inhibition of cell migration at 0.3 uM incubated for 20 hrs by wound healing assay; format: functional, cell-based
# Outline: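 MDA-MB-231 monolayer grown to confluence, scratched with a sterile pipet tip, rinsed with physiological saline, then given DMEM containing vehicle or compound. Wound imaged after 20 h to assess migration.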
# MDA-MB-231 [6] = test: Induction of apoptosis in human MDA-MB-231 cells assessed as late apoptotic cells at 0.1 uM incubated for 24 hrs by annexin V-FITC and propidium iodide staining based flow cytometry analysis (reference value: 0.85 %); format: functional
# MDA-MB-231 [7] = test: Inhibition of MEK phosphorylation in human MDA-MB-231 cells at 0.03 to 0.3 uM incubated for 20 hrs by Western blot analysis; format: cell-based; settings: dose 0.03-0.3 µM; outline: as §1
# MDA-MB-231 [8] = test: Antiproliferative activity against human MDA-MB-231 cells assessed as reduction in cell viability incubated for 72 hrs by MTT assay; format: functional, cell-based; settings: MDA-MB-231, 72 h
# Outline: (§2)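 MTT viability assay. ATCC cell lines were grown in designated medium with 10% FBS at 37 °C, 5% CO2. Cells seeded at 1500−30000 per well and incubated 24 h, then exposed to compound (0−10 μg/mL) for 72 h. MTT added for 2−4 h. Formazan dissolved in DMSO (adherent) or acidified SDS overnight (suspension), absorbance read at 570 nm. Triplicates; IC50 calculated.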
# MDA-MB-231 [9] = test: Antitumor activity against human MDA-MB-231 cells xenografted in SCID mouse assessed as tumor growth inhibition at 40 mg/kg, po qd for 21 days and measured every 3 days; format: functional; settings: dose 40.0 mg/kg/day, time 21.0 day
# Outline: (§3)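 SCID mice (5−6 weeks) injected subcutaneously with 100 μL of cells at 5 × 10^7/mL. At 150−200 mm3 mice randomized, 6 per group. Oral compounds given in water with 25% PEG400 plus 5% DMSO; paclitaxel given 10 mg/kg/week iv. Tumor volume a×b²/2 and body weight measured every 3 days. Inhibition rate (c−d)/c×100% against vehicle control.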
# MDA-MB-231 [10] = test: Induction of apoptosis in human MDA-MB-231 cells assessed as early apoptotic cells at 0.1 uM incubated for 24 hrs by annexin V-FITC and propidium iodide staining based flow cytometry analysis (reference value: 2 %); format: functional
# MDA-MB-435 [11] = test: Antiproliferative activity against human MDA-MB-435 cells assessed as reduction in cell viability incubated for 72 hrs by MTT assay; format: functional, cell-based; settings: MDA-MB-435, 72 h; outline: as §2
# MDA-MB-231 [12] = test: Inhibition of ERK phosphorylation in human MDA-MB-231 cells at 0.03 to 0.3 uM incubated for 20 hrs by Western blot analysis; format: cell-based; settings: dose 0.03-0.3 µM; outline: as §1
# MDA-MB-435 [13] = test: Antitumor activity against human MDA-MB-435 cells xenografted in SCID mouse assessed as tumor growth inhibition at 40 mg/kg, po QD for 21 days and measured every 3 days; format: functional; settings: dose 40.0 mg/kg/day, time 21.0 day; outline: as §3
# HepG2 = test: Antiproliferative activity against human HepG2 cells assessed as reduction in cell viability incubated for 72 hrs by MTT assay; format: ADME, cell-based; settings: HepG2, 72 h
# [14] = Toxicity in SCID mouse xenografted with MDA-MB-231 cells assessed as change in body weight at 40 mg/kg, po qd for 21 days and measured every 3 days; format: organism-based; settings: in vivo, 504 h, dose 40 mg/kg/day, time 21 day
# Outline: (§4)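 Exponential-phase cells washed and injected subcutaneously (5 × 10^6 cells in 100 μL) into 5–6-week SCID mice. At 150–200 mm3, mice randomised to groups of 6. Oral dosing daily in water with 25% PEG400 and 5% DMSO; paclitaxel 10 mg/kg weekly by tail vein. Body weight measured every 3 days and side effects checked daily.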
# MDA-MB-231 [15] = test: Inhibition of Fra1 phosphorylation in human MDA-MB-231 cells at 0.03 to 0.3 uM incubated for 20 hrs by Western blot analysis; format: functional, cell-based; settings: dose 0.03-0.3 µM; outline: as §1
# MDA-MB-231 [16] = test: Inhibition of colony formation in human MDA-MB-231 cells at 0.1 uM treated for 12 days by crystal violet staining based visual analysis; format: functional, cell-based; settings: time 12.0 day
# Outline: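 MDA-MB-231 cells seeded at 5000 per well in six-well plates and treated the next day, with drug-containing medium replaced every 4 days. After 12 days, colonies fixed with methanol and stained with crystal violet, then photographed.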
# [17] = Toxicity against SCID mouse xenografted with human MDA-MB-435 cells assessed as change in body weight at 10 mg/kg, iv administered weekly for 21 days and measured every 3 days; format: organism-based; settings: in vivo, 504 h, time 21 day; outline: as §4
# [18] = test system: MDA-MB-435 (Homo sapiens); test: Antitumor activity against human MDA-MB-435 cells xenografted in SCID mouse assessed as tumor growth inhibition at 10 mg/kg, iv administered weekly for 21 days and measured every 3 days; settings: time 21.0 day
# MDA-MB-231 [19] = test: Antitumor activity against human MDA-MB-231 cells xenografted in SCID mouse assessed as tumor growth inhibition at 10 mg/kg, iv administered weekly for 21 days and measured every 3 days; format: functional, organism-based; settings: time 21.0 day; outline: as §3
# [20] = Toxicity against SCID mouse xenografted with human MDA-MB-231 cells assessed as change in body weight at 10 mg/kg, iv administered weekly for 21 days and measured every 3 days; format: organism-based; settings: in vivo, 504 h, time 21 day; outline: as §4
compound,measurement,setting,value
Cc1nc(Nc2ncc(C(=O)Nc3c(C)cccc3Cl)s2)cc(N2CCN(CCO)CC2)n1.O [DASATINIB],Activity,MDA-MB-231 [1],92.97%
same,inhibition,MDA-MB-231 [2],Active
same,Activity,MDA-MB-231 [3],0.34%
same,Activity,MDA-MB-231 [4],Active
same,Activity,MDA-MB-231 [5],Active
same,Activity,MDA-MB-231 [6],2.45%
same,inhibition,MDA-MB-231 [7],Active
same,IC50,MDA-MB-231 [8],0.112 µM
same,Activity,MDA-MB-231 [9],Active
same,Activity,MDA-MB-231 [10],4.24%
same,IC50,MDA-MB-435 [11],5.15 µM
same,inhibition,MDA-MB-231 [12],Active
same,inhibition,MDA-MB-435 [13],Active
same,IC50,HepG2,7.5 µM
same,Activity,[14],Non-Toxic
same,inhibition,MDA-MB-231 [15],Active
same,inhibition,MDA-MB-231 [16],Active
CC(=O)O[C@H]1C(=O)[C@@]2(C)[C@H]([C@H](OC(=O)c3ccccc3)[C@]3(O)C[C@H](OC(=O)[C@H](O)[C@@H](NC(=O)c4ccccc4)c4ccccc4)C(C)=C1C3(C)C)[C@]1(OC(C)=O)CO[C@@H]1C[C@@H]2O [PACLITAXEL],Activity,[17],Non-Toxic
same,Activity,[18],Active
same,Activity,MDA-MB-231 [19],Active
same,Activity,[20],Non-Toxic
